In data set [1] the test system is Mycobacterium tuberculosis. Briefly: Antimycobacterial activity against Mycobacterium tuberculosis H37Rv after 3 to 7 days by rapid direct susceptibility test. It is filed as functional. The procedure, abridged:
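Two-fold DMSO dilutions, 0.0125 to 200 μg/mL for H37Rv and 0.062 to 128 μg/mL for the MDR strain (resistant to INH, RIF and ethambutol), mixed with suspension containing 4×10^-3 mg cells. Sealed plates incubated at 37 °C in a wet box. Growth was read visually under high magnification at 3 days and again 7 days later. MIC is the lowest concentration giving complete growth inhibition.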

A short description of data set [2]: Cytotoxicity against African green monkey Vero cells assessed as reduction in cell viability after 72 hrs by MTT assay. The format is cell-based. Particulars: chlorocebus sabaeus. A digest of the protocol:
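VERO cells kept in MEM with Earle's salts + 10% FBS, 37 °C, 5% CO2; seeded 1×10^4 cells/well, recovered 24 h, then medium swapped for assay medium with compound (DMSO-dissolved, 1000 to 4 μg/mL) or drug-free. Viability by MTT after 72 h exposure; CC50 calculated by Bliss analysis.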

The subject of data set [3] is Mycobacterium tuberculosis. Briefly: Potency index, ratio of rifampicin MIC90 to compound MIC90 for Mycobacterium tuberculosis H37Rv. The format is functional.
For data set [4], the system named is Mycobacterium tuberculosis. Briefly: Potency index, ratio of gatifloxacin MIC90 to compound MIC90 for Mycobacterium tuberculosis H37Rv. It is filed as functional.

The structures appear in SMILES notation. In brackets after ≈: the same amount, converted by molar mass.

Turning to `NNC(=O)c1ccncc1` [ISONIAZID], the MIC90 (commonly the lowest concentration that inhibits either 90% of growth or 90% of the strains tested, depending on the study) in data set [1] came to 0.05 µg/mL (≈ 0.365 µM). `COc1c(N2CCN(Cc3cn(CCN4C(=O)C(=O)c5cc(Cl)ccc54)nn3)C(C)C2)c(F)cc2c(=O)c(C(=O)O)cn(C3CC3)c12` (centres undefined): in data set [2], the CC50 – broadly, the concentration that lowers cell viability or growth by half – at 72 h stood at 62.5 µg/mL (≈ 94.1 µM). In data set [1], this molecule registered an MIC90 of 0.39 µg/mL (≈ 0.587 µM). The matching figures for `COc1c(N2CCN(Cc3cn(CCN4C(=O)/C(=N\O)c5cc(F)ccc54)nn3)C(C)C2)c(F)cc2c(=O)c(C(=O)O)cn(C3CC3)c12` (centres undefined): 7.8 µg/mL (≈ 11.8 µM) and 1.56 µg/mL (≈ 2.35 µM). For `CO/N=C1\C(=O)N(CCn2cc(CN3CCN(c4c(F)cc5c(=O)c(C(=O)O)cn(C6CC6)c5c4OC)CC3C)nn2)c2ccccc21` (centres undefined), in that order: 62.5 µg/mL (≈ 94.9 µM) and 0.78 µg/mL (≈ 1.18 µM).

For `COc1c(N2CCN(Cc3cn(CCN4C(=O)C(=O)c5cc(C)ccc54)nn3)C(C)C2)c(F)cc2c(=O)c(C(=O)O)cn(C3CC3)c12` (centres undefined), the CC50 at 72 h in data set [2] stood at 250 µg/mL (≈ 388 µM). Besides, the MIC90 in data set [1] came out at 1.56 µg/mL (≈ 2.42 µM). As for `COc1c(N2CCNC(C)C2)c(F)cc2c(=O)c(C(=O)O)cn(C3CC3)c12` (centres undefined) [GATIFLOXACIN], in data set [1], the MIC90 amounted to 0.78 µg/mL (≈ 2.08 µM). As to `CO/N=C1\C(=O)N(CCn2cc(CN3CCN(c4c(F)cc5c(=O)c(C(=O)O)cn(C6CC6)c5c4OC)CC3C)nn2)c2ccc(F)cc21` (centres undefined), the CC50 at 72 h in data set [2] is 7.8 µg/mL (≈ 11.5 µM). The molecule also registered an MIC90 in data set [1] of 0.2 µg/mL (≈ 0.296 µM). The matching figures for `CO/N=C1\C(=O)N(CCn2cc(CN3CCN(c4c(F)cc5c(=O)c(C(=O)O)cn(C6CC6)c5c4OC)CC3C)nn2)c2ccc(C)cc21` (centres undefined): 31.2 µg/mL (≈ 46.4 µM) and 1.56 µg/mL (≈ 2.32 µM). The matching figures for `COc1c(N2CCN(Cc3cn(CCN4C(=O)/C(=N\O)c5cc(Cl)ccc54)nn3)C(C)C2)c(F)cc2c(=O)c(C(=O)O)cn(C3CC3)c12` (centres undefined): 31.2 µg/mL (≈ 45.9 µM) and 0.78 µg/mL (≈ 1.15 µM).

`COc1c(N2CCN(Cc3cn(CCN4C(=O)C(=O)c5ccccc54)nn3)C(C)C2)c(F)cc2c(=O)c(C(=O)O)cn(C3CC3)c12` (centres undefined): in data set [2], the CC50 at 72 h was 125 µg/mL (≈ 199 µM). This molecule yielded an MIC90 in data set [1] of 1.56 µg/mL (≈ 2.48 µM). `CO[C@H]1/C=C/O[C@@]2(C)Oc3c(C)c(O)c4c(O)c(c(/C=N/N5CCN(C)CC5)c(O)c4c3C2=O)NC(=O)/C(C)=C\C=C\[C@H](C)[C@H](O)[C@@H](C)[C@@H](O)[C@@H](C)[C@H](OC(C)=O)[C@@H]1C` [RIFAMPIN] gave an MIC90 in data set [1] of 0.39 µg/mL (≈ 0.474 µM).

Take `COc1c(N2CCN(Cc3cn(CCN4C(=O)C(=O)c5cc(F)ccc54)nn3)C(C)C2)c(F)cc2c(=O)c(C(=O)O)cn(C3CC3)c12` (centres undefined): the 50% cytotoxic concentration (CC50) at 72 h in data set [2] worked out at 125 µg/mL (≈ 193 µM). In data set [1], the MIC90 is 0.78 µg/mL (≈ 1.2 µM). The matching figures for `COc1c(N2CCN(Cc3cn(CCN4C(=O)/C(=N\O)c5ccccc54)nn3)C(C)C2)c(F)cc2c(=O)c(C(=O)O)cn(C3CC3)c12` (centres undefined): 250 µg/mL (≈ 388 µM) and 3.12 µg/mL (≈ 4.84 µM). For the molecule `CO/N=C1\C(=O)N(CCn2cc(CN3CCN(c4c(F)cc5c(=O)c(C(=O)O)cn(C6CC6)c5c4OC)CC3C)nn2)c2ccc(Cl)cc21` (centres undefined), the Ratio in data set [3] and in data set [4] was 4 - 8 each time. Further, in data set [2], the 50% cytotoxic concentration (CC50) at 72 h was 7.8 µg/mL (≈ 11.3 µM). Further, the MIC90 in data set [1] is 0.1 µg/mL (≈ 0.144 µM). Turning to `COc1c(N2CCN(Cc3cn(CCN4C(=O)/C(=N\O)c5cc(C)ccc54)nn3)C(C)C2)c(F)cc2c(=O)c(C(=O)O)cn(C3CC3)c12` (centres undefined), the cytotoxic concentration (CC50) at 72 h in data set [2] was found to be 62.5 µg/mL (≈ 94.9 µM). The molecule further registered an MIC90 in data set [1] of 6.25 µg/mL (≈ 9.49 µM).

Values taken from ChEMBL document CHEMBL4118076, “Azide-alkyne cycloaddition towards 1H-1,2,3-triazole-tethered gatifloxacin and isatin conjugates: Design, synthesis and in vitro anti-mycobacterial evaluation” (Eur J Med Chem, 2017).
